Reference: ChEMBL document CHEMBL1156002, “Synthesis, Raman, FT-IR, NMR spectroscopic characterization, antimicrobial activity, cytotoxicity and DNA binding of new mixed aza-oxo-thia macrocyclic compounds” (2009)
Values after ≈ are worked out from the molar mass of the structure shown. Active and inactive are the calls of the source. No cut-off for these calls is given here.

Tests used:
[1] = system: Hanseniaspora guilliermondii; experiment: Antifungal activity against Hanseniaspora guilliermondii DSM 3432 after 24 hrs by broth micro dilution method; assay type: functional; settings: DSM 3432, 24 h
In short: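 Broth microdilution was run in cation-adjusted Mueller Hinton Broth. Compounds were dissolved in DMSO at 2 mg mL^-1 and serially diluted two-fold. Yeast precultures were grown in Malt Extract Broth for 48 h. The final inoculum was about 10⁶ cfu mL^-1, and plates were incubated at 37 °C for 24 h. The MIC was read from this series.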

Bacillus cereus = experiment: Antibacterial activity against Bacillus cereus ATCC 7064 after 24 hrs by broth micro dilution method; assay type: functional; settings: ATCC 7064, 24 h
Rhodotorula mucilaginosa = experiment: Antifungal activity against Rhodotorula rubra DSM 70403 after 72 hrs by agar disk diffusion assay; assay type: functional
In short: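 Sterile 6 mm paper discs were loaded with ligand solution freshly prepared in DMSO and placed on inoculated agar. The inoculum came from broth cultures: bacteria in Nutrient Broth at 30 °C for 24 h, yeasts in Malt Extract Broth for 48 h. Plates were incubated at 35 °C for 24 h (bacteria) or 25 °C for 72 h (yeasts). A DMSO solvent control and a reference antibiotic disc were included on each plate.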

Listeria monocytogenes = experiment: Antibacterial activity against Listeria monocytogenes ATCC 15313 after 24 hrs by agar disk diffusion assay; assay type: functional
In short: (§1)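 Disk diffusion with sterile 6 mm discs loaded with DMSO solutions of the test agents and placed on inoculated agar. Bacteria were pre-grown in Nutrient Broth at 30 °C for 24 h, and plates were incubated at 35 °C for 24 h. Each plate carried a reference antibiotic disc matched to the organism, and a DMSO-only solvent control was run.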

A549 = experiment: Cytotoxicity against human A549 cells assessed as cell viability at 100 uM after 48 hrs by MTT assay; assay type: functional; settings: A549, 48 h, read-out: Activity
In short: (§2)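 Cells were seeded at 3.10³–5.10³ per well in RPMI 1640 with 10% FBS, 4 mM L-glutamine and penicillin/streptomycin, then held 24 h at 37 °C under 5% CO₂. Ligands (DMSO, final 0.5% v/v) were added at 0.1–100 for 24 or 48 h. MTT was added for 4 h and dissolved in 50% DMF/5% SDS. A570 was read, and cytotoxicity was calculated as 100×(OD treated/OD untreated).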

[2] = Cytotoxicity against human 23132/87 cells assessed as cell viability at 10 uM after 24 hrs by MTT assay; assay type: functional; settings: 23132-87, 24 h, read-out: Activity; in short: as §2
[3] = Cytotoxicity against human 23132/87 cells assessed as cell viability at 100 uM after 24 hrs by MTT assay; assay type: functional; settings: 23132-87, 24 h, read-out: Activity; in short: as §2
Pseudomonas aeruginosa = experiment: Antibacterial activity against Pseudomonas aeruginosa ATCC 27853 after 24 hrs by broth micro dilution method; assay type: functional; settings: ATCC 27853, 24 h
[4] = Cytotoxicity against human 23132/87 cells assessed as cell viability at 1 uM after 24 hrs by MTT assay; assay type: functional; settings: 23132-87, 24 h, read-out: Activity; in short: as §2
Micrococcus luteus = experiment: Antibacterial activity against Micrococcus luteus La 2971 after 24 hrs by agar disk diffusion assay; assay type: functional; in short: as §1
[5] = Cytotoxicity against human 23132/87 cells assessed as cell viability at 10 uM after 48 hrs by MTT assay; assay type: functional; settings: 23132-87, 48 h, read-out: Activity; in short: as §2
Proteus vulgaris = experiment: Antibacterial activity against Proteus vulgaris ATCC 8427 after 24 hrs by agar disk diffusion assay; assay type: functional; in short: as §1
23132-87 = experiment: Induction of apoptosis in human 23132/87 cells assessed as change in nuclear appearance at 100 uM after 24 hrs by hoechst nuclear staining; assay type: functional, cell-based
In short: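 Cells grown in 6-well plates were treated for 24 h, washed three times in PBS and fixed in ice-cold methanol for 10 min. They were stained with Hoechst 33258 for 5 min, destained in double-distilled water for 5 min and examined by fluorescence microscopy. Untreated and DMSO-treated cells served as controls.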

[6] = system: Mycolicibacterium smegmatis; experiment: Antibacterial activity against Mycobacterium smegmatis CCM 2067 after 24 hrs by broth micro dilution method; assay type: functional; settings: CCM 2067, 24 h
Escherichia coli = experiment: Antibacterial activity against Escherichia coli ATCC 11230 after 24 hrs by broth micro dilution method; assay type: functional; settings: ATCC 11230, 24 h

MIC [1]	MIC (Bacillus cereus)	MIC (Pseudomonas aeruginosa)	MIC [6]	MIC (Escherichia coli)	Compound	inhibition zone (IZ) (Rhodotorula mucilaginosa)	inhibition zone (IZ) (Listeria monocytogenes)	viability at 100 µM (A549)	viability at 10 µM [2]	viability at 100 µM [3]	viability at 1 µM [4]	inhibition zone (IZ) (Micrococcus luteus)	viability at 10 µM [5]	inhibition zone (IZ) (Proteus vulgaris)	Activity (23132-87)
1.56 µg/mL (≈ 2.59 µM)	6.25 µg/mL (≈ 10.4 µM)	50 µg/mL (≈ 83 µM)	25 µg/mL (≈ 41.5 µM)	25 µg/mL (≈ 41.5 µM)	O=C1CSCC(=O)Nc2nc(nc(-c3ccccc3)n2)NC(=O)CSCC(=O)Nc2nc(nc(-c3ccccc3)n2)N1	17 mm	10 mm	> 86%	> 86%	> 86%	> 86%	14 mm	> 86%	12 mm	inactive
1.56 µg/mL (≈ 2.34 µM)	3.12 µg/mL (≈ 4.69 µM)	25 µg/mL (≈ 37.5 µM)	25 µg/mL (≈ 37.5 µM)	25 µg/mL (≈ 37.5 µM)	O=C1CSSCC(=O)Nc2nc(nc(-c3ccccc3)n2)NC(=O)CSSCC(=O)Nc2nc(nc(-c3ccccc3)n2)N1	18 mm	10 mm	> 86%	> 86%	> 86%	> 86%	18 mm	> 86%	11 mm	inactive
1.56 µg/mL (≈ 2.37 µM)	12.5 µg/mL (≈ 19 µM)	25 µg/mL (≈ 37.9 µM)	50 µg/mL (≈ 75.9 µM)	25 µg/mL (≈ 37.9 µM)	O=C1CCSCCC(=O)Nc2nc(nc(-c3ccccc3)n2)NC(=O)CCSCCC(=O)Nc2nc(nc(-c3ccccc3)n2)N1	16 mm	10 mm	> 86%	> 86%	> 86%	> 86%	12 mm	> 86%	11 mm	inactive
1.56 µg/mL (≈ 2.16 µM)	6.25 µg/mL (≈ 8.65 µM)	25 µg/mL (≈ 34.6 µM)	25 µg/mL (≈ 34.6 µM)	25 µg/mL (≈ 34.6 µM)	O=C1CCSSCCC(=O)Nc2nc(nc(-c3ccccc3)n2)NC(=O)CCSSCCC(=O)Nc2nc(nc(-c3ccccc3)n2)N1	21 mm	10 mm	> 86%	> 86%	> 86%	> 86%	17 mm	> 86%	13 mm	inactive
